{
  "source": "ChEMBL document CHEMBL1128324",
  "about": "“Synthesis and antitumor activity of 4- and 5-substituted derivatives of isoquinoline-1-carboxaldehyde thiosemicarbazone” (1995)",
  "assay_type_in_all_cases": "functional",
  "key": {"Mus musculus [1]": {"species_on_record": "Mus musculus", "assay": "The compound was tested for antineoplastic activity on the survival time of mice bearing L1210 leukemia.% T/C represents the ratio of the survival time of treated to control mice * 100."}, "Mus musculus [2]": {"species_on_record": "Mus musculus", "assay": "The compound was tested for antineoplastic activity on the survival time of mice bearing L1210 leukemia. Average weight change of mice from onset to termination of therapy.", "summary_of_the_method": "(§1)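 CD2F1 mice bearing L1210 leukemia, 5-10 per group. Drug was given ip as a suspension twice daily (about 12 h apart) for 6 consecutive days, starting 24 h after tumor implantation. Mean survival counts only mice dying before day 60. Survivors beyond 60 days are scored as long-term. Body-weight change is measured from the start to the end of therapy.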"}, "Mus musculus [3]": {"species_on_record": "Mus musculus", "assay": "antineoplastic activity on the survival time of mice bearing L1210 leukemia.% T/C represents the ratio of the survival time of treated to control mice * 100.", "summary_of_the_method": "(§2)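 L1210 leukemia-bearing CD2F1 mice, 5-10 per group, received the drug as an ip suspension once daily for 6 consecutive days, starting 24 h after tumor implantation. %T/C is treated over control survival time ×100. Average weight change is measured from the onset to the termination of treatment.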"}, "Mus musculus [4]": {"species_on_record": "Mus musculus", "assay": "Survival time of mice(out of 5) bearing L1210 leukemia. Long term survivors are the number of mice that survived for >60 days relative to the total number of treated mice.", "summary_of_the_method": "as §1"}, "Mus musculus [5]": {"species_on_record": "Mus musculus", "assay": "The compound was tested for antineoplastic activity on the survival time of mice bearing L1210 leukemia. Average survival time includes only those mice that died prior to day 60.", "summary_of_the_method": "as §1"}, "Mus musculus [6]": {"species_on_record": "Mus musculus", "assay": "The compound was tested for antineoplastic activity on the survival time of mice bearing L1210 leukemia. Optimum daily dosage of the compound."}, "Mus musculus [7]": {"species_on_record": "Mus musculus", "assay": "antineoplastic activity on the survival time of mice bearing L1210 leukemia. Average weight change of mice from onset to termination of drug treatment.", "summary_of_the_method": "as §2"}, "Bos taurus": {"species_on_record": "Bos taurus", "assay": "Effect on rate of glucuronidation of the hydroxyl group by bovine UDP-glucuronyltransferase", "summary_of_the_method": "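UDP formed during glucuronidation was measured by a coupled enzymatic assay, and the rate was calculated from NADH absorbance using an extinction coefficient of 6.22 × 10^6 cm2 mol-1. Test agents were dissolved in DMSO at final concentrations of 0.5 mM (hydroxyl-substituted pyridines) and 0.1 mM (hydroxyl-substituted isoquinolines). Model compounds lacking the thiosemicarbazone group were used because thiosemicarbazones interfere with the absorbance.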"}, "Mus musculus [8]": {"species_on_record": "Mus musculus", "assay": "antineoplastic activity on the survival time of mice bearing L1210 leukemia. Daily dosage of the compound.", "summary_of_the_method": "as §2"}},
  "note": "Where “and” joins values, the source holds several entries; their conditions need not be identical. Identical values can stand only once.",
  "data": [
    {"smiles": "N/C(S)=N/N=C\\c1ncc(N)c2ccccc12", "values": [
      {"measurement": "T/C", "setting": "Mus musculus [1]", "value": 165, "unit": "%"},
      {"measurement": "Average weight", "setting": "Mus musculus [2]", "value": -7.8, "unit": "%"},
      {"measurement": "T/C", "setting": "Mus musculus [3]", "value": "177% and 174% and 162%"},
      {"measurement": "Long-term survivors", "setting": "Mus musculus [4]", "value": 3},
      {"measurement": "Average survival", "setting": "Mus musculus [5]", "value": 13.5, "unit": "days"},
      {"measurement": "Dose", "setting": "Mus musculus [6]", "value": 40, "unit": "mg/kg"},
      {"measurement": "Average weight change", "setting": "Mus musculus [7]", "value": "3.2% and 3.6% and 3%"}
    ]},
    {"smiles": "N/C(S)=N/N=C/c1ccc(N)cn1", "values": [
      {"measurement": "T/C", "setting": "Mus musculus [1]", "value": 234, "unit": "%"},
      {"measurement": "Average weight", "setting": "Mus musculus [2]", "value": -7.6, "unit": "%"},
      {"measurement": "T/C", "setting": "Mus musculus [3]", "value": "129% and 140% and 138%"},
      {"measurement": "Long-term survivors", "setting": "Mus musculus [4]", "value": 1},
      {"measurement": "Average survival", "setting": "Mus musculus [5]", "value": 19.2, "unit": "days"},
      {"measurement": "Dose", "setting": "Mus musculus [6]", "value": 20, "unit": "mg/kg"},
      {"measurement": "Average weight change", "setting": "Mus musculus [7]", "value": "-18% and -2.8% and 0%"}
    ]},
    {"smiles": "CNc1cnc(/C=N\\N=C(\\N)S)c2ccccc12", "values": [
      {"measurement": "T/C", "setting": "Mus musculus [3]", "value": "177% and 159% and 179%"},
      {"measurement": "Average weight change", "setting": "Mus musculus [7]", "value": "1% and 3% and 8%"}
    ]},
    {"smiles": "Cc1ncc(C)c2c(O)cccc12", "values": [
      {"measurement": "Relative rate", "setting": "Bos taurus", "value": 0.08}
    ]},
    {"smiles": "N/C(S)=N/N=C\\c1ncc(N2CCOCC2)c2c(N)cccc12", "values": [
      {"measurement": "T/C", "setting": "Mus musculus [3]", "value": "138% and 141% and 149%"},
      {"measurement": "Average weight change", "setting": "Mus musculus [7]", "value": "2% and 7.3% and 6.8%"}
    ]},
    {"smiles": "Oc1cccc2cnccc12", "values": [
      {"measurement": "Relative rate", "setting": "Bos taurus", "value": 0.45}
    ]},
    {"smiles": "Cc1ncccc1O", "values": [
      {"measurement": "Relative rate", "setting": "Bos taurus", "value": 0.65}
    ]},
    {"smiles": "Cc1cc(C)c(O)cn1", "values": [
      {"measurement": "Relative rate", "setting": "Bos taurus", "value": 1}
    ]},
    {"smiles": "NCCNc1cnc(/C=N\\N=C(\\N)S)c2ccccc12", "values": [
      {"measurement": "T/C", "setting": "Mus musculus [3]", "value": "145% and 120% and 116%"},
      {"measurement": "Dose", "setting": "Mus musculus [8]", "value": "60 mg/kg and 40 mg/kg and 20 mg/kg"},
      {"measurement": "Average weight change", "setting": "Mus musculus [7]", "value": "-4.6% and -5%"}
    ]},
    {"smiles": "Cc1ccc(O)cn1", "values": [
      {"measurement": "Relative rate", "setting": "Bos taurus", "value": 0.59}
    ]},
    {"smiles": "Cc1ccnc(C)c1O", "values": [
      {"measurement": "Relative rate", "setting": "Bos taurus", "value": 0.81}
    ]},
    {"smiles": "Cc1nccc2c(O)cccc12", "values": [
      {"measurement": "Relative rate", "setting": "Bos taurus", "value": 1}
    ]}
  ]
}
